Tests used:
[1] = species on record: Rattus norvegicus; assay: Neuroprotective effect against ischemic injury with median effective concentration in rat; assay type: functional
Procedure, shortened: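 Cerebral ischemia was simulated in a cell culture model by exposing rat cortical cultures to potassium cyanide and 2-deoxyglucose. Neuroprotection against this injury was reported as a median effective concentration.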

[2] = In vitro inhibition of N-acetyl-L-aspartyl-[3H]L-glutamate binding to Glutamate carboxypeptidase II
Procedure, shortened: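 Purified recombinant GCP II was incubated with radiolabelled substrate N-acetyl-L-aspartyl-[3H]-L-glutamate, and inhibition was reported as IC50. Values are mean ± SD of at least triplicate experiments; where only two experiments were run, the value is the mean of the duplicates.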

Row | Compound | EC50 [1] [nM] | IC50 [2] [nM]
1 | O=C(O)CCC(CCCS)C(=O)O (racemic) | 13 | –
2 | O=C(O)CC[C@H](CP(=O)(O)Cc1c(F)c(F)c(F)c(F)c1F)C(=O)O | 4.1 | 34
3 | O=C(O)CCC(CP(=O)(O)Cc1c(F)c(F)c(F)c(F)c1F)C(=O)O (racemic) | 9.5 | –
4 | O=C(O)CCC(CP(=O)(O)O)C(=O)O (centres undefined) | 1.2 | –
5 | O=C(O)CC[C@H](CP(=O)(O)O)C(=O)O | 0.2 | –
6 | O=C(O)CC[C@@H](CP(=O)(O)O)C(=O)O | 70 | –
7 | O=C(O)CC[C@@H](CP(=O)(O)Cc1c(F)c(F)c(F)c(F)c1F)C(=O)O | 410 | 1400

From ChEMBL document CHEMBL1143563, “Enantiospecificity of glutamate carboxypeptidase II inhibition” (J Med Chem, 2005)
